In ChEMBL document CHEMBL1157979, “Chromone derivatives from the filamentous fungus Lachnum sp. BCC 2424” (J Nat Prod, 2006):
pIC50: −log10 of the molar value. Values after ≈ are worked out from the molar mass of the structure shown. Active and inactive are the calls of the source. The rule behind the calls is not given here.

Key:
[1] = test system: Mycobacterium tuberculosis; assay: Antimicrobial activity against Mycobacterium tuberculosis H37Ra by Microplate Alamar blue assay; format: functional
Summary of the method: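 Whole-cell growth inhibition of M. tuberculosis H37Ra read by Microplate Alamar Blue Assay; value reported as minimum inhibitory concentration; isoniazid and kanamycin sulfate as reference drugs.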

Candida albicans = assay: Antifungal activity against Candida albicans by MTT assay; format: functional, organism-based
Summary of the method: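 Tested against Candida albicans strain ATCC 90028 with a modified colorimetric method that uses tetrazolium salt (MTT) reduction as the read-out.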

BC1 = assay: (§1) Cytotoxicity against human BC1 cells by MTT assay; format: functional, cell-based
KB = assay: Cytotoxicity against human KB cells by MTT assay; format: functional, cell-based
Plasmodium falciparum = assay: Antimalarial activity after 42 hrs against Plasmodium falciparum K1; conditions: K1, 42 h
[2] = as §1; format: functional, cell-based

| Compound | Activity [1] | Activity (Candida albicans) | Activity (BC1) | Activity (KB) | MIC [1] | also measured |
| --- | --- | --- | --- | --- | --- | --- |
| CC(=O)C[C@]1(O)C(=O)c2c(O)cc(CO)cc2O[C@@]1(C)[C@@H]1CCC(=O)O1 | inactive | inactive | inactive | inactive | – | – |
| C[C@]1([C@@H]2CCC(=O)O2)CC(=O)c2c(O)cc(CO)cc2O1 | inactive | inactive | inactive | inactive | – | – |
| Cc1cc(O)c2c(=O)c(O)c(C)oc2c1 | inactive | inactive | inactive | inactive | – | – |
| C[C@H]1[C@@H](O)O[C@@H]2O[C@@]3(C)CC[C@H]4[C@H](C)CC[C@@H]1[C@@]24OO3 [ARTENIMOL] | – | – | – | – | – | pIC50 (Plasmodium falciparum): 8.43 |
| Cc1c2ccncc2c(C)c2c1[nH]c1ccccc12 [ELLIPTECINE] | – | – | – | – | – | IC50 [2]: 0.22 µg/mL (≈ 0.893 µM); IC50 (KB): 0.24 µg/mL (≈ 0.974 µM) |
| NNC(=O)c1ccncc1 [ISONIAZID] | – | – | – | – | 0.05 µg/mL (≈ 0.365 µM) | – |
| NC[C@H]1O[C@H](O[C@H]2[C@H](O)[C@@H](O[C@H]3O[C@H](CO)[C@@H](O)[C@H](N)[C@H]3O)[C@H](N)C[C@@H]2N)[C@H](O)[C@@H](O)[C@@H]1O.O=S(=O)(O)O [KANAMYCIN SULFATE] | – | – | – | – | 2.5 µg/mL | – |
| Cc1oc2cc(CO)cc(O)c2c(=O)c1O [LACHNONE B] | – | inactive | inactive | inactive | 200 µg/mL (≈ 900 µM) | – |
| C[C@@]1([C@@H]2CCC(=O)O2)Oc2cc(CO)cc(O)c2C(=O)[C@H]1O [LACHNONE D] | – | inactive | inactive | inactive | 200 µg/mL (≈ 649 µM) | – |
